Each block holds one compound with its values, some of them ahead of it. Active and inactive are the calls of the source. No cut-off for these calls is given here.
Key:
[1] = target: Vascular endothelial growth factor receptor 1 (Homo sapiens) (UniProt P17948); experiment: Inhibition of VEGFR1 phosphorylation in growth factor-stimulated HUVEC
HUVEC [2] = experiment: cells; details: Homo sapiens, 24 h
HUVEC [3] = experiment: Cytotoxicity against HUVEC assessed as decrease in cell viability at 1 to 100 uM after 24 hrs by Hoechst 33258 staining method; assay type: cell-based; details: human
Outline: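 HUVEC seeded at 20,000 cells/cm²; after 24 h, treated with test agent (0–100 µM) in RPMI 1640 + 2% FCS for 24 h. Cells lysed by freezing at −80 °C, lysates incubated with Hoechst 33258 for 1 h with agitation. Fluorescence read at ex 360/em 460 nm; expressed as % variation vs untreated; mean ± SD, n = 3 in triplicate.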

HUVEC [4] = experiment: Cytostatic activity against HUVEC assessed as decrease in metabolic activity after 24 hrs by MTT assay; assay type: ADME, cell-based, Homo sapiens
Outline: (§1)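 Primary HUVEC (passage ≤5) seeded at 20,000 cells/cm² in complete medium; after 24 h, exposed to test agent (0–100 µM) in RPMI 1640 + 2% heat-inactivated FCS for 24 h. MTT 0.4 mg/mL, 37 °C for 3 h; formazan dissolved in DMSO, absorbance read at 570/630 nm. Expressed as % variation vs untreated medium; mean ± SD, n = 3 in triplicate.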

HUVEC [5] = experiment: Cytostatic activity against HUVEC assessed as decrease in metabolic activity at 100 uM after 24 hrs by MTT assay relative to control; assay type: ADME, cell-based; set-up: scale not given: the % may be the effect or the level left; details: human; outline: as §1
HUVEC [6] = experiment: Cytostatic activity against HUVEC assessed as decrease in metabolic activity at 1.5 uM after 24 hrs by MTT assay relative to control; assay type: ADME, cell-based; set-up: scale not given: the % may be the effect or the level left; details: human; outline: as §1
[7] = target: T1, Ephrin type-A receptor 6 (Homo sapiens) (UniProt Q9UF33); experiment: Inhibition of EPHA6 phosphorylation in growth factor-stimulated HUVEC at 3 uM after 24 hrs
T1 sequence (whole entry): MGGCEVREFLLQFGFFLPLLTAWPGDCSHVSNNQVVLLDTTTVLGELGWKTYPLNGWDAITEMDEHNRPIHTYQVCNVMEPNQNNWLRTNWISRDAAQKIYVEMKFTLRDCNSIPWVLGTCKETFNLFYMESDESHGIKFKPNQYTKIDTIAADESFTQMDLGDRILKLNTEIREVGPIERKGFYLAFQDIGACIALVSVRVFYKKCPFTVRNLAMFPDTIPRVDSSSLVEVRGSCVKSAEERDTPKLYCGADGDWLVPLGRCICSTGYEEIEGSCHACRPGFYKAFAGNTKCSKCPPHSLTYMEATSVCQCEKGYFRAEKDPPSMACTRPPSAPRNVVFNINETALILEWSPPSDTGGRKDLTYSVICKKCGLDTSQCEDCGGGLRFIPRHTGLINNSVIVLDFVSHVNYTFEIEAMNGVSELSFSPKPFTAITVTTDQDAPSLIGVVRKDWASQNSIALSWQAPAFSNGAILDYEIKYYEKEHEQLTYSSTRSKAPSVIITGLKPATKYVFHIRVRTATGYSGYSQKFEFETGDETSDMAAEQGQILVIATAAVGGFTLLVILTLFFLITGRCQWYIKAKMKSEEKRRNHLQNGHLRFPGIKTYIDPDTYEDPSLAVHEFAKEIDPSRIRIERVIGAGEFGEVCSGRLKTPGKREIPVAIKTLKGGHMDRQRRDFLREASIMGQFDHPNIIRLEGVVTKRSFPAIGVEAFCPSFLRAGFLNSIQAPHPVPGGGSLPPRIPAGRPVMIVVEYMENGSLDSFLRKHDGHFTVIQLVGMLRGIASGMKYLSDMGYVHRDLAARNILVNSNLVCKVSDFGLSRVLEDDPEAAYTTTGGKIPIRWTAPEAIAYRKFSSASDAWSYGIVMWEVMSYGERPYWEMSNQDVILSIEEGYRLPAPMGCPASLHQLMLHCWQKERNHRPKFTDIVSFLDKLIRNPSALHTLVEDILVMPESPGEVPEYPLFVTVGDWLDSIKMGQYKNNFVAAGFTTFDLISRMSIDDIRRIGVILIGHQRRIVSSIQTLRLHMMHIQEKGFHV

[8] = target: Tyrosine-protein kinase transmembrane receptor ROR2 (Homo sapiens) (UniProt Q01974); experiment: Inhibition of ROR2 phosphorylation in growth factor-stimulated HUVEC at 3 uM after 24 hrs
[9] = target: Tyrosine-protein kinase receptor Tie-1 (Homo sapiens) (UniProt P35590); experiment: Inhibition of TIE-1 phosphorylation in growth factor-stimulated HUVEC at 3 uM after 24 hrs
[10] = target: Tyrosine-protein kinase receptor UFO (Homo sapiens) (UniProt P30530); experiment: Inhibition of AXL phosphorylation in growth factor-stimulated HUVEC at 3 uM after 24 hrs
Sequence of Tyrosine-protein kinase receptor UFO (Homo sapiens) (P30530 whole entry): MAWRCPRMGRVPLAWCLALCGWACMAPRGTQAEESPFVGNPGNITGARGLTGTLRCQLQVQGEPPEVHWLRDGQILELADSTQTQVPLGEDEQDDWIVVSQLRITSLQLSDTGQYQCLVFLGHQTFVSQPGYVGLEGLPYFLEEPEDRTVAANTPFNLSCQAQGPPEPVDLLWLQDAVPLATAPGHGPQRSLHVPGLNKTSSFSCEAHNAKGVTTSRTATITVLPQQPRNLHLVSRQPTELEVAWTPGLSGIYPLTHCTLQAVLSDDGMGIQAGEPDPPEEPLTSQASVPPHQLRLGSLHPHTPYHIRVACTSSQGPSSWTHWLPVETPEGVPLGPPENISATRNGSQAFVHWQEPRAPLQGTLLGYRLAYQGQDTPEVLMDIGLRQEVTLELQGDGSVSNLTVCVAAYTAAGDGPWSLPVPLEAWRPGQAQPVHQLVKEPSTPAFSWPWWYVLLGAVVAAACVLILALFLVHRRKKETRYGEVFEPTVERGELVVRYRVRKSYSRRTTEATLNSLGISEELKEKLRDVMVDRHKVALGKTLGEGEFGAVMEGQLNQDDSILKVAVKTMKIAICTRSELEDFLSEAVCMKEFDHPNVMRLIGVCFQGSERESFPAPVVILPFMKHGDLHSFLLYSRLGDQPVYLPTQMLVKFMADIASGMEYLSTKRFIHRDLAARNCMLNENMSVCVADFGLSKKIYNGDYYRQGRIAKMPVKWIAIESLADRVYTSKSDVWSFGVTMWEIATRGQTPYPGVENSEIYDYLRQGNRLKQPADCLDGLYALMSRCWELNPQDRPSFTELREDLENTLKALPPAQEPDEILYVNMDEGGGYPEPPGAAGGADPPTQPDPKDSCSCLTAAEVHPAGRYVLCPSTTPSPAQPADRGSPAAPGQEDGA

[11] = target: T2, Tyrosine-protein kinase receptor TYRO3 (Homo sapiens) (UniProt Q06418); experiment: Inhibition of DTK phosphorylation in growth factor-stimulated HUVEC at 3 uM after 24 hrs
T2 sequence (whole entry): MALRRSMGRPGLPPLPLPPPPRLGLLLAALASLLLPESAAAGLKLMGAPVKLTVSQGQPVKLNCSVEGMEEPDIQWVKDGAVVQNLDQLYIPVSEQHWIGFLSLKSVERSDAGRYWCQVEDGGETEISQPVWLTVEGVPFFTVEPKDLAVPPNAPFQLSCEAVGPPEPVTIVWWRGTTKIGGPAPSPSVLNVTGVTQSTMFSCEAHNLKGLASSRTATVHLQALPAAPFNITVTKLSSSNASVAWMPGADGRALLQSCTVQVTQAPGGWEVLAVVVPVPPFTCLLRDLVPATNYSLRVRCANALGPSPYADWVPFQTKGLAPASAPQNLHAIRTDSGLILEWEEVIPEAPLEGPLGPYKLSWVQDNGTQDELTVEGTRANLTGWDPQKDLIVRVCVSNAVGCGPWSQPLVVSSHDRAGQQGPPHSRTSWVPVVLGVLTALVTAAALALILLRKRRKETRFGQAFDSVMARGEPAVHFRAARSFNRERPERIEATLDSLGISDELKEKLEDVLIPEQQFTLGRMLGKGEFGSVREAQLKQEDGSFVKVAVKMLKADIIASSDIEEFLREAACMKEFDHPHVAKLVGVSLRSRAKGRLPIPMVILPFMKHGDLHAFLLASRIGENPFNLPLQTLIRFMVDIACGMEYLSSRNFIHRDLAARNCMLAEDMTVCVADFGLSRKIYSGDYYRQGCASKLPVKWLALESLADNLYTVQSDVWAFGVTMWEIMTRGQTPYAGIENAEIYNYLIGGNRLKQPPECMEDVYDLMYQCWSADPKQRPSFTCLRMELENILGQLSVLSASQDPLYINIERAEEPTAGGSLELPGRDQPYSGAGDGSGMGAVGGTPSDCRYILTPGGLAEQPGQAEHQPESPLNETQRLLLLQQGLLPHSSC

[12] = target: Epidermal growth factor receptor (Homo sapiens) (UniProt P00533); experiment: Inhibition of EGFR phosphorylation in growth factor-stimulated HUVEC at 3 uM after 24 hrs
Sequence of Epidermal growth factor receptor (Homo sapiens) (P00533 whole entry): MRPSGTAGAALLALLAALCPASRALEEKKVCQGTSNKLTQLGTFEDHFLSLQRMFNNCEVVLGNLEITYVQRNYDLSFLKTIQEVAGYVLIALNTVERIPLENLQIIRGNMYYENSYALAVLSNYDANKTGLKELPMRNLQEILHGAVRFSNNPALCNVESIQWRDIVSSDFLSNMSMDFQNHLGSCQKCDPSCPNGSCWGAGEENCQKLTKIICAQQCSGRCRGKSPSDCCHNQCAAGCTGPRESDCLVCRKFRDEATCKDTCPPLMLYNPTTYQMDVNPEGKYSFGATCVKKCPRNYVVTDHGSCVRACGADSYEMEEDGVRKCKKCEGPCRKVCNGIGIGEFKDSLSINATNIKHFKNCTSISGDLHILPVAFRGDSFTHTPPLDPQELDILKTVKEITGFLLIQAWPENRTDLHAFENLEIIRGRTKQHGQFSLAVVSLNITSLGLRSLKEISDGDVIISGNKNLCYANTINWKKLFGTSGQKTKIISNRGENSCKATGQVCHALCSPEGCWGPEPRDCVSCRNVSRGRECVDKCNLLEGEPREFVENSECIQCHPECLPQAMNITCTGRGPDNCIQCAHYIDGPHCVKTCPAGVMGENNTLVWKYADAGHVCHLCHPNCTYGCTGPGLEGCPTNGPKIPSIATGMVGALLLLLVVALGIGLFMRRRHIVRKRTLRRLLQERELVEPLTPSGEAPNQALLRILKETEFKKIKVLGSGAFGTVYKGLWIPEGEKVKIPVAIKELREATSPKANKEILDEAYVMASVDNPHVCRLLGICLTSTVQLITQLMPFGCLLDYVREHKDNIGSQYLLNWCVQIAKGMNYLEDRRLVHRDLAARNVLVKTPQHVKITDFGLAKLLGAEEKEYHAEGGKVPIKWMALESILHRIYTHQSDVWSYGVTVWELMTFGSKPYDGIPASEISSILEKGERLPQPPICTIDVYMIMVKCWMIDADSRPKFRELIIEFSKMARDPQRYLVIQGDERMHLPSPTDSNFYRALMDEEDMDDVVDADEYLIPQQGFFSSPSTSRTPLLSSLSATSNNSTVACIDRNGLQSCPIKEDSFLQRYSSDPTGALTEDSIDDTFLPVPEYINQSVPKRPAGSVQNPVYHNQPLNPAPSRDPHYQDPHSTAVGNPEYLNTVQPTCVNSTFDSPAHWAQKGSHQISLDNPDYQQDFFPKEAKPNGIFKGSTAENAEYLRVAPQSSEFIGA

[13] = target: T3, Vascular endothelial growth factor receptor 2 (Homo sapiens, UniProt P35968); experiment: Inhibition of VEGFR2 phosphorylation in growth factor-stimulated HUVEC at 3 uM after 24 hrs
T3 sequence (P35968 whole entry): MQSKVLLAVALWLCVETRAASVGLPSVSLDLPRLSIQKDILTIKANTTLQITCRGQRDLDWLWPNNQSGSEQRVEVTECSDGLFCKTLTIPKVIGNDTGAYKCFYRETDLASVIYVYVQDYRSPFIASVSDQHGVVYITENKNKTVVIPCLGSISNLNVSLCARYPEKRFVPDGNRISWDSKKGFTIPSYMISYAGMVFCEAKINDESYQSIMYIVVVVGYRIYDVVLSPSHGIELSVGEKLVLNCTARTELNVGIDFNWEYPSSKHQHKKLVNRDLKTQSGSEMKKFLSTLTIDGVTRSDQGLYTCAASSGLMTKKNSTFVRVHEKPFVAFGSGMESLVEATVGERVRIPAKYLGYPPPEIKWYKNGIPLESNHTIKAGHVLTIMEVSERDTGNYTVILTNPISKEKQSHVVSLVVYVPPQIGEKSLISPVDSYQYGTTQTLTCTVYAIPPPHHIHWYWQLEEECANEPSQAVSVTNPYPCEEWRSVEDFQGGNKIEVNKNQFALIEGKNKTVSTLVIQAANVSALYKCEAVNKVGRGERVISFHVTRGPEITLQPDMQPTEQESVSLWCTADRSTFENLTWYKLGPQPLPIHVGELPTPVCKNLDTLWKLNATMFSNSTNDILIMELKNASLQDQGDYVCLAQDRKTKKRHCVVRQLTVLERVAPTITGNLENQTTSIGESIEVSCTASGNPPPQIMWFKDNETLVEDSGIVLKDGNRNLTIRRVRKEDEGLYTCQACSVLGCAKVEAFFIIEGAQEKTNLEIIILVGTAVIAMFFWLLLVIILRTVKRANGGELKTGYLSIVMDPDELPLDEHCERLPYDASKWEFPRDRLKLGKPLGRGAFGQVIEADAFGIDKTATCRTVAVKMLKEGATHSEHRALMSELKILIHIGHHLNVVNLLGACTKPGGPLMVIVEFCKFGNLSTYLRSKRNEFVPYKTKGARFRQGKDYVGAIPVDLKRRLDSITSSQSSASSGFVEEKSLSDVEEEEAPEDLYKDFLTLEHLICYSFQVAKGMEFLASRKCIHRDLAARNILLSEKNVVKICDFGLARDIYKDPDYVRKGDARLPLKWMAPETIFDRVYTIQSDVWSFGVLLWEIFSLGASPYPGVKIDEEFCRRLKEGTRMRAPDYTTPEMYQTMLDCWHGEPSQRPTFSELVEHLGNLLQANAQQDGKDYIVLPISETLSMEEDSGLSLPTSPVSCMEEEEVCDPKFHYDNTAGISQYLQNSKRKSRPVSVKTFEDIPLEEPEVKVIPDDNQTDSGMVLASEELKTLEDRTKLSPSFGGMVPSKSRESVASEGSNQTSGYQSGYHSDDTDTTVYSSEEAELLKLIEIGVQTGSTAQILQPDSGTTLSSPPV

[14] = target: Vascular endothelial growth factor receptor 1 (Homo sapiens) (UniProt P17948); experiment: Inhibition of VEGFR1 phosphorylation in growth factor-stimulated HUVEC at 3 uM after 24 hrs
[15] = target: T3, Vascular endothelial growth factor receptor 2; experiment: Inhibition of human recombinant VEGFR2

Sequence of Vascular endothelial growth factor receptor 1 (Homo sapiens) (P17948 whole entry): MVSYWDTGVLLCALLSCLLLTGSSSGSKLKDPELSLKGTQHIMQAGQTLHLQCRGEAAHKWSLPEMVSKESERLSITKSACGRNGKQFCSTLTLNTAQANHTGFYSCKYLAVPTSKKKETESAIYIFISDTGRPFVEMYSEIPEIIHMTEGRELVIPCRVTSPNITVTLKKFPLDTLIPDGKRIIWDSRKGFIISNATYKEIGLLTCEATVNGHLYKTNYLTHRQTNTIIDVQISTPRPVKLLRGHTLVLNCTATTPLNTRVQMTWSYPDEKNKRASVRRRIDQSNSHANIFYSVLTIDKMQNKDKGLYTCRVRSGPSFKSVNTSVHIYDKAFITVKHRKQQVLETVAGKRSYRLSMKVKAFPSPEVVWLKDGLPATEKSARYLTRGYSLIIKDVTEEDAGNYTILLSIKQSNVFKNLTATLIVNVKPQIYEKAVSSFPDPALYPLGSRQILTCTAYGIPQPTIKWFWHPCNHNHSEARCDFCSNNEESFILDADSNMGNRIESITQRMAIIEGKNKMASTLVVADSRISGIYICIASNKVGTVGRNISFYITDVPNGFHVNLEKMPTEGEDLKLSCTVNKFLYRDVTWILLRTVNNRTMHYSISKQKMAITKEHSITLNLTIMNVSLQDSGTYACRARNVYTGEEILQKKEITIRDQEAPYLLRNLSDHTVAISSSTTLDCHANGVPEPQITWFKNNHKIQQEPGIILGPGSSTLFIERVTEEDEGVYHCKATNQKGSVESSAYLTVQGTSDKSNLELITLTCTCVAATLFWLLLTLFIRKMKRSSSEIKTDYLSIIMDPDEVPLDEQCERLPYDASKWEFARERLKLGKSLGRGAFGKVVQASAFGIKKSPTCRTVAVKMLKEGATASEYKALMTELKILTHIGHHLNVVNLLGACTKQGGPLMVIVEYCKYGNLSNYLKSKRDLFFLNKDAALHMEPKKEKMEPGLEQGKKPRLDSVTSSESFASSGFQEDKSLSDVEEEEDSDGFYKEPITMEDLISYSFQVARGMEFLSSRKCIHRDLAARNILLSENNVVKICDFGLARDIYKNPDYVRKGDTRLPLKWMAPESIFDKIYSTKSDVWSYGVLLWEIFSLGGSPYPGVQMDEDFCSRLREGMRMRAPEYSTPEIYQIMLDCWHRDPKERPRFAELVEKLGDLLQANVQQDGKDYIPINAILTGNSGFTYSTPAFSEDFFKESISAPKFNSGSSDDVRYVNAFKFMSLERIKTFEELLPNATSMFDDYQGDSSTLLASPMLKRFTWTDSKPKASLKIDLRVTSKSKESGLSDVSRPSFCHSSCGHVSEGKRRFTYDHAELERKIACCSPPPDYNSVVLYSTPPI

inhibition [1]: Active
SMILES: CCN(CC)CCNC(=O)c1c(C)[nH]c(/C=C2\C(=O)Nc3ccc(F)cc32)c1C [SUNITINIB]
EC50 (HUVEC [2]): 645 nM

SMILES: O=C(O)C(O)C(O)C(=O)O.O=c1[nH]c(CN2CCCCC2)nc2cc(-c3cn(Cc4ccccc4)c4ccccc34)sc12
Activity (HUVEC [3]): Non-toxic
EC50 (HUVEC [4]; Homo sapiens, HUVEC): 12000 nM
Activity (HUVEC [4]; human, huvec): Dose-dependent effect
Activity (HUVEC [5]): 51%
Activity (HUVEC [6]): 9%
EC50 (HUVEC [2]): 31 nM

inhibition [7]: Active
inhibition [8]: Active
inhibition [9]: Active
inhibition [10]: Active
inhibition [11]: Active
inhibition [12]: Active
inhibition [13]: Active
inhibition [14]: Active
SMILES: O=c1[nH]c(CN2CCCCC2)nc2cc(-c3cn(Cc4ccccc4)c4ccccc34)sc12 [listing 1 of 2 here]

IC50 [15]: 2250 nM
SMILES: O=c1[nH]c(CN2CCCCC2)nc2cc(-c3cn(Cc4ccccc4)c4ccccc34)sc12 [listing 2 of 2 here]
